Data on 13 compounds can be found in ChEMBL document CHEMBL4190301, “Isolation, Structure Elucidition, and Immunosuppressive Activity of Diterpenoids from Ligularia fischeri” (J Nat Prod, 2017).

Assay [1] has as its system HMy2.C1R. Description: Immunosuppressive activity in human HMy2.C1R cells assessed as cell growth inhibition at 2.5 to 40 uM after 48 hrs by SRB assay. It is filed as functional, cell-based. In outline: (§1)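 Human B lymphoblast HMy2.CIR cells were seeded in 96-well plates in medium with 5% FBS. After 24 h, a plate was TCA-fixed as time zero (T0). Cells were then exposed to DMSO or compound at 2.5–40 μM for 48 h, fixed with 10% TCA and stained with 0.4% SRB in 1% HOAc. Bound dye was solubilized in 10 mM Trizma base and read at 540 nm. Percentage growth was calculated from T0, control and treated absorbances; mean ± SD, n = 3.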
In general terms: Sulforhodamine B stains cellular protein and so reports cell mass.

Assay [2] relates to HMy2.C1R. Description: […] in human HMy2.C1R cells at 2.5 to 40 uM after 48 hrs by SRB assay. It is filed as functional, cell-based. An outline of the steps: as §1
The test system of assay [3] is HMy2.C1R. Description: Immunosuppressive activity in human HMy2.C1R cells assessed as cell growth at 20 uM after 48 hrs by SRB assay relative to control. It is filed as functional. In outline: as §1
The subject of assay [4] is HMy2.C1R. Description: Immunosuppressive activity in human HMy2.C1R cells assessed as cell growth at 5 uM after 48 hrs by SRB assay relative to control. The format is functional. In outline: as §1
The test system of assay [5] is HMy2.C1R. Description: Immunosuppressive activity in human HMy2.C1R cells assessed as cell growth at 10 uM after 48 hrs by SRB assay relative to control. The format is functional. An outline of the steps:
as §1

Assay [6] deals with HMy2.C1R. Description: Immunosuppressive activity in human HMy2.C1R cells assessed as cell growth at 40 uM after 48 hrs by SRB assay relative to control. The format is functional. In outline:
as §1

Assay [7] relates to HMy2.C1R. In words: Immunosuppressive activity in human HMy2.C1R cells assessed as cell growth at 2.5 uM after 48 hrs by SRB assay relative to control. It is filed as functional. An outline of the steps: as §1
Assay [8] concerns HMy2.C1R. Description: Immunosuppressive activity in human HMy2.C1R cells assessed as cell growth inhibition after 48 hrs by SRB assay.

The source made the active and inactive calls. The calls are words filed in the database; no cut-off is given here.

`C[C@]12CCC[C@]3(COC1=O)[C@@H]2C[C@H](O)[C@@]12C[C@@H](CC[C@]13O)[C@](C)(O)C2`: the inhibition result in the assay on HMy2.C1R [1] was “inactive”.
In the case of `C=C1[C@H](O)CC[C@@H]2[C@@]3(C)CC[C@](C)(O)C[C@@H]3CC[C@@]12C`, in the assay on HMy2.C1R [2], the Activity result was “Dose-dependent effect”.
In the case of `CC1(C)CCC[C@]2(C=O)[C@@H]1CC[C@@]13C[C@@H](CC[C@H]12)[C@](C)(O)C3`, in the assay with HMy2.C1R [1], the inhibition result is “inactive”.
Same read-out and setting: as for `C[C@@]12CC[C@@H](O)[C@@](C)(C(=O)O)[C@H]1CC[C@@]13C[C@@H](CC[C@H]12)[C@@](O)(CO)C3`, the entry is “inactive”; as for `CC1(C)CCC[C@]2(C(=O)O)[C@@H]1CC[C@@]13C[C@@H](CC[C@H]12)[C@](C)(O)C3`, “inactive”.
As for `C[C@]12CCC[C@@]3(COC1=O)[C@@H]1[C@@H]4C[C@@H]5C[C@@]1(CC[C@@H]32)C[C@]5(C)O4`, in the assay with HMy2.C1R [1], the inhibition result is “inactive”.
For the compound `C=C[C@](C)(O)CC[C@@H]1C(=C)CC[C@@H]2C(C)(C)C[C@@H](O)C[C@@]12C`, the Ratio in the assay on HMy2.C1R [3] amounted to 0.648; in the assay with HMy2.C1R [4], 0.812; with HMy2.C1R [5], 0.761; with HMy2.C1R [6] it was 0.39; in the assay with HMy2.C1R [7] it was 0.934. Moreover, in the assay with HMy2.C1R [8], the IC50 worked out at 31.4 µM.
On to `C[C@]12CCC[C@@]3(COC1=O)[C@@H]1CC[C@@H]4C[C@@]1(CC[C@@H]32)C[C@@]4(C)O`, for which the Ratio is 0.683 in the assay on HMy2.C1R [3]; 0.809 with HMy2.C1R [4]; 0.762 in the assay on HMy2.C1R [5]; 0.6 in the assay on HMy2.C1R [6]; 0.849 with HMy2.C1R [7]. Also, in the assay with HMy2.C1R [8], the IC50 turned out to be 56.3 µM.
Regarding `C[C@]12CCC[C@]3(COC1=O)[C@@H]2CC[C@@]12C[C@@H](CC[C@]13O)[C@](C)(O)C2`, the Activity result with HMy2.C1R [2] was “Dose-dependent effect”.
Take `CC1(C)CCC[C@]2(C=O)[C@@H]1CC[C@@]13C[C@@H](CC[C@H]12)[C@@](O)(CO)C3`: the Ratio in the assay on HMy2.C1R [3] came to 0.455; with HMy2.C1R [4], 0.685; in the assay on HMy2.C1R [5] it was 0.525; with HMy2.C1R [6], 0.301; in the assay on HMy2.C1R [7] it was 0.791. In addition, the half-inhibitory concentration (IC50) with HMy2.C1R [8] came to 13.3 µM.
Consider `CC1(C)CCC[C@]2(C)[C@@H]1CC[C@@]13C[C@@H](CC[C@H]12)[C@](C)(O)C3`, for which the inhibition entry in the assay on HMy2.C1R [1] was “inactive”.
Same read-out and setting: in the case of `COc1cc(/C=C/C(=O)OC[C@@]2(O)C[C@@]34CC[C@@H]5C(C)(C)CCC[C@@]5(C(=O)O)[C@@H]3CC[C@@H]2C4)ccc1O` it was “inactive”; in that of `CC1(C)CCC[C@]2(C(=O)O)[C@@H]1CC[C@@]13C[C@@H](CC[C@H]12)[C@@](O)(CO)C3`, “inactive”.

Usually IC50 stands for the concentration that inhibits the measured activity by half.
